Source: PMC6319256 (Bioorganic & medicinal chemistry letters, 2018)
“Also recorded” adds a separate entry of the source. One block for each compound: values may come before it.

What was measured:
K-Ras^G12C = conditions: cited from earlier work
cathepsin L [1] = molecular target: T1, cathepsin L (Homo sapiens, UniProt P07711); conditions: cited from earlier work; for kinact: cathepsin L, range stated for both compounds and both enzymes
Cathepsin B [2] = molecular target: T2, Cathepsin B (Homo sapiens, UniProt P07858); conditions: cited from earlier work; for kinact: cathepsin B, range stated for both compounds and both enzymes
USP8 = molecular target: T3, USP8 (Homo sapiens, UniProt P40818); assay: USP8 inhibition with and without preincubation; format: biochemical; conditions: with and without preincubation of the inhibitor
T3 sequence (P40818 1-1118): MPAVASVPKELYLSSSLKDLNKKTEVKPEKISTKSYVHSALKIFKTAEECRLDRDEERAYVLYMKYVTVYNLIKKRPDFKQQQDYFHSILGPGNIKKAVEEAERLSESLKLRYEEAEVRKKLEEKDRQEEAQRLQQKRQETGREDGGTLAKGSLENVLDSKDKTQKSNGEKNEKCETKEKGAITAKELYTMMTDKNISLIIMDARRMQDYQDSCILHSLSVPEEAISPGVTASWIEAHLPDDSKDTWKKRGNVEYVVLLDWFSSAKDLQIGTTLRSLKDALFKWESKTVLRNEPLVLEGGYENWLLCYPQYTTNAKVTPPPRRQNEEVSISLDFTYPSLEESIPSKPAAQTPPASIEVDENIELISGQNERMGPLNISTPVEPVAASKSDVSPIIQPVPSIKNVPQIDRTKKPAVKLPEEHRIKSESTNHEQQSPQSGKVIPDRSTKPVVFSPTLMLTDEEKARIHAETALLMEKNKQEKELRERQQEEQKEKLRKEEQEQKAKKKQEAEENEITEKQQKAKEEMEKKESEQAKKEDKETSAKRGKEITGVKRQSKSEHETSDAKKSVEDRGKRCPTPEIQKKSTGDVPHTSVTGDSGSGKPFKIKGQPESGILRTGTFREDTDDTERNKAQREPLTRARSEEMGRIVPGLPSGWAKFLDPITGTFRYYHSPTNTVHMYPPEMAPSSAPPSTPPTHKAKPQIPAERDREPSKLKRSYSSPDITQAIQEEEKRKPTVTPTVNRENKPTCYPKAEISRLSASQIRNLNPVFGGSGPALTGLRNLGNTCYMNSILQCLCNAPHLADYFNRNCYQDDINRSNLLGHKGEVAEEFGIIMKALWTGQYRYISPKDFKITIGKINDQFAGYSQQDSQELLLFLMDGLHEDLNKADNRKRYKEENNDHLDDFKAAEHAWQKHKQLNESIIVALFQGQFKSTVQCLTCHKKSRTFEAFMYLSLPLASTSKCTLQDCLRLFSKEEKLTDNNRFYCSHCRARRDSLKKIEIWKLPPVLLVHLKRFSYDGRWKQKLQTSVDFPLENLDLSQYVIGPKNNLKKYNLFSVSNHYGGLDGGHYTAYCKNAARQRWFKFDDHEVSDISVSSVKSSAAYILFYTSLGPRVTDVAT

cathepsin L [3] = molecular target: T1, cathepsin L; assay: Cathepsin L inhibition kinetics; format: biochemical
cathepsin L [4] = molecular target: T1, cathepsin L; assay: Irreversibility study; format: biochemical; conditions: 50 μM compound preincubated with Cathepsin L (10 nM), gel filtration
Method in brief: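 Test compound at 50 μM was preincubated with cathepsin L at 10 nM, then passed through a desalting spin column. Flow-through aliquots were assayed for recovery of enzyme activity at several time points.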

Calpain I = molecular target: T4, Calpain I (Homo sapiens, UniProt P07384); assay: Calpain I inhibition with and without preincubation; format: biochemical; conditions: with and without preincubation of the inhibitor
T4 sequence (P07384 1-714): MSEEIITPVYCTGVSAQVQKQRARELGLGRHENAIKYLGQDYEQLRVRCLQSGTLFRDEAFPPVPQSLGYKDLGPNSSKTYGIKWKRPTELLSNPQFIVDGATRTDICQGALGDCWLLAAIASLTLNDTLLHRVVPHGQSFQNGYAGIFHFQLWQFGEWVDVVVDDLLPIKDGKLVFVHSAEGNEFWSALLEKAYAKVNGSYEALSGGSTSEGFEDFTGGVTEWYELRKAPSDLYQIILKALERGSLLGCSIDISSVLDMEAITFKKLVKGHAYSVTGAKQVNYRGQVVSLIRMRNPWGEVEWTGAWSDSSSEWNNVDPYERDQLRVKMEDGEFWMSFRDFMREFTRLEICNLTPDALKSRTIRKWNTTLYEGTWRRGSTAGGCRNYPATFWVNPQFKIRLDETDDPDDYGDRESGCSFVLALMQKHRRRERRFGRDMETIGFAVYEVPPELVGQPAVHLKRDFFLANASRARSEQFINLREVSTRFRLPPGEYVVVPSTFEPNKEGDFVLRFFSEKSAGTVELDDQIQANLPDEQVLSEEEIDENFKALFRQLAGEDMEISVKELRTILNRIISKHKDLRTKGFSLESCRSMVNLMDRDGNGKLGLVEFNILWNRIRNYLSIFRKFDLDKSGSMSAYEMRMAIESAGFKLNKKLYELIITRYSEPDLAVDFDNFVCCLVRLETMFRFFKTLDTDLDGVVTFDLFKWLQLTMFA
T4 sequence (P04632 1-268 partner): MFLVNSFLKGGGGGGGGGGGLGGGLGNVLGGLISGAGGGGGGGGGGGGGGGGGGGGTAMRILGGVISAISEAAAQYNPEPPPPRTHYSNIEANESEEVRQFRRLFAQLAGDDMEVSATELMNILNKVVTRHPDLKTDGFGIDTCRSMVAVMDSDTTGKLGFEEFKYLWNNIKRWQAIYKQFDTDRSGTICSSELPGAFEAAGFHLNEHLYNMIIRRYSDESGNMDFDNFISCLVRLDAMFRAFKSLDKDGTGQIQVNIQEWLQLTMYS

Cathepsin B [5] = molecular target: T2, Cathepsin B; assay: Cathepsin B inhibition with and without preincubation; format: biochemical; conditions: with and without preincubation of the inhibitor

T1 sequence (P07711 114-333): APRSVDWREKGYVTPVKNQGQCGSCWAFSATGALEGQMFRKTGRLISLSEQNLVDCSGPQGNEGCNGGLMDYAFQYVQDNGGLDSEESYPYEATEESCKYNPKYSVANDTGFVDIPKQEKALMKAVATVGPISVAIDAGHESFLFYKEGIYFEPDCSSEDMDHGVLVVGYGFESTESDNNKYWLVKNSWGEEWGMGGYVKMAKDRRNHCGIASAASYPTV

Structure (SMILES): C=CC(=O)N1CCN(c2ncnc3c(F)c(-c4c(O)cccc4F)c(Cl)cc23)CC1 [ARS-1620]
activity in vivo (K-Ras^G12C): active in vivo

Structure (SMILES): O=C(N[C@H](/C=C/S(=O)(=O)c1ccccc1)CCc1ccccc1)[C@H](Cc1cc(I)c(O)c(I)c1)NC(=O)N1CCOCC1 [compound 8]
kinact (cathepsin L [1]): 0.17 to 0.36 s⁻¹ | selectivity cathepsin L vs B as judged by Ki values (cathepsin L [1]): reversed selectivity | kinact (Cathepsin B [2]): 0.17 to 0.36 s⁻¹ | potency for cathepsin B (kinact/Ki values) (Cathepsin B [2]; relative to compound 7): increased potency

Structure (SMILES): O=C(N[C@H](/C=C/S(=O)(=O)c1ccccc1)CCc1ccccc1)[C@H](Cc1ccccc1)NC(=O)N1CCOCC1 [compound 7]
kinact (cathepsin L [1]): 0.17 to 0.36 s⁻¹ | selectivity cathepsin L vs B as judged by Ki values (cathepsin L [1]): more selective at inhibiting cathepsin L | kinact (Cathepsin B [2]): 0.17 to 0.36 s⁻¹

mode of inhibition (shift of substrate Km) (cathepsin L [3]; varying concentrations of compound): substrate competitive inhibitor | reversibility of inhibition (cathepsin L [4]): irreversibly
Structure (SMILES): CS(=O)(=O)/C=C/CNC(=O)COc1ccc(Br)cc1Br [compound 13]
inhibition of USP8 (USP8): did not inhibit; also recorded: does not inhibit | inhibition of Calpain I (Calpain I): did not inhibit; also recorded: does not inhibit | inhibition of Cathepsin B (Cathepsin B [5]): did not inhibit; also recorded: does not inhibit

inhibition of cathepsin L (cathepsin L [3]): time and dose dependent inhibition
Structure (SMILES): C[C@@H](Oc1ccc(Br)cc1Br)C(=O)NC/C=C/S(C)(=O)=O [compound 11]
